Laboratory results published in PubChem BioAssay AID623977 (Vanderbilt High Throughput Screening Facility, 2012).

Biological target: G protein-activated inward rectifier potassium channel 2 (Homo sapiens) + G protein-activated inward rectifier potassium channel 1 (Homo sapiens) (UniProt P48051+P48549)
Assay: GIRK1/2 channel activators by patch clamp, confirmation, orthogonal assay for GIRK activator project, HEK-293 hGIRK1/2, whole-cell voltage clamp, Ba2+-sensitive current (AID 623977)
Conditions: HEK-293 hGIRK1/2, whole-cell patch clamp current
How it was run: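 Assay system: HEK-293 cells stably expressing human GIRK1/2 channels; Buffer or medium: 20 mM K+ bath, pH 7.4, KCl pipette solution; Dosing: test compound diluted in 20 mM K+ bath solution; Timing: recordings 24–72 h post-plating; Signal: whole-cell patch clamp, -70 mV.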

G protein-activated inward rectifier potassium channel 2 (Homo sapiens) + G protein-activated inward rectifier potassium channel 1 (Homo sapiens), sequence (P48051 whole entry, looked up): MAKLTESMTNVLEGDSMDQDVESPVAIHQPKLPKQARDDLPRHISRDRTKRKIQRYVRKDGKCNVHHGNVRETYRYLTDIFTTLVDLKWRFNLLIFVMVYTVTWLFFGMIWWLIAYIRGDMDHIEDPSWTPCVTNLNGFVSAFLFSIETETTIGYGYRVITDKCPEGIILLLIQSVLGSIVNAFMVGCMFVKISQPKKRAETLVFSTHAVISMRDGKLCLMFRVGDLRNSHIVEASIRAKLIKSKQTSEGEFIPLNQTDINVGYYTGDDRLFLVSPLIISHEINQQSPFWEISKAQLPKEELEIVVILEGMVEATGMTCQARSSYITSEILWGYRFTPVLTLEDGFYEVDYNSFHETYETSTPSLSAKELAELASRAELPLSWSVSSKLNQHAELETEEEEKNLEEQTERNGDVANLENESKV
G protein-activated inward rectifier potassium channel 2 (Homo sapiens) + G protein-activated inward rectifier potassium channel 1 (Homo sapiens), sequence (P48549 whole entry, looked up): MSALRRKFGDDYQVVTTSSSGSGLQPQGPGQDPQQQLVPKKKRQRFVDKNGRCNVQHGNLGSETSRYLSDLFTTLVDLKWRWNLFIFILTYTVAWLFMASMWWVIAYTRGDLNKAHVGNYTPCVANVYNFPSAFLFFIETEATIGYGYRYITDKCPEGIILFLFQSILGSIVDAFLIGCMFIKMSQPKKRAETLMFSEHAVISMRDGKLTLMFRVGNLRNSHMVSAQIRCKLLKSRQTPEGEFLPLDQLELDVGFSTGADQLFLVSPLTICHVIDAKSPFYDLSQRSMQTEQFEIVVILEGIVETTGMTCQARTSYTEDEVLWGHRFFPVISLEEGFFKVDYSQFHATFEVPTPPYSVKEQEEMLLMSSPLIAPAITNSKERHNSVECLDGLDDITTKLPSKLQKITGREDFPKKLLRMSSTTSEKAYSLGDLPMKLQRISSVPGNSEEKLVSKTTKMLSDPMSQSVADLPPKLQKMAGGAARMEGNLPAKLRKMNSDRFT

Cc1cc(NC(=O)Nc2ccc(F)c(F)c2)n(-c2ccccc2)n1
EC50: 0.0541 µM
